In ChEMBL document CHEMBL2046279, “Trigoflavidols A-C, degraded diterpenoids with antimicrobial activity, from Trigonostemon flavidus” (J Nat Prod, 2012):
pIC50: −log10 of the molar value. In brackets after ≈: the same amount, converted by molar mass.

What was measured:
Staphylococcus aureus [1] = experiment: Antimicrobial activity against Staphylococcus aureus after 18 hrs by two-fold dilution method; format: functional
Staphylococcus aureus [2] = experiment: Antimicrobial activity against 8 isolates of methicillin-resistant Staphylococcus aureus after 18 hrs by two-fold dilution method; format: functional
Staphylococcus aureus [3] = experiment: Antimicrobial activity against 82 isolates of methicillin-resistant Staphylococcus aureus after 18 hrs by two-fold dilution method; format: functional
HL-60 = experiment: Cytotoxicity against human HL60 cells by MTT assay; format: functional, cell-based
SMMC-7721 = experiment: Cytotoxicity against human SMMC7721 cells by MTT assay; format: functional, cell-based
A549 = experiment: Cytotoxicity against human A549 cells by MTT assay; format: functional, cell-based
MCF7 = experiment: Cytotoxicity against human MCF7 cells by MTT assay; format: functional, cell-based
SW480 = experiment: Cytotoxicity against human SW480 cells by MTT assay; format: functional, cell-based
Staphylococcus aureus [4] = experiment: Antimicrobial activity against Staphylococcus aureus by agar plate punch assay; format: functional
Procedure, shortened: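 Compounds dissolved in DMSO at 500 μg/mL; 50 μL placed in a 6 mm well punched in MH agar smeared with test organism suspension (1.5 × 10^9 cfu/mL). Read-out is diameter of the inhibition zone.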

SMILES	MIC (Staphylococcus aureus [1]) [mg/L]	MIC (Staphylococcus aureus [2]) [mg/L]	MIC (Staphylococcus aureus [3]) [mg/L]	pIC50 (HL-60)	pIC50 (SMMC-7721)	pIC50 (A549)	pIC50 (MCF7)	pIC50 (SW480)	diameter of the inhibition zone (DIZ) (Staphylococcus aureus [4]) [mm]
COC(=O)[C@@]1(O)[C@]2(Oc3cc4c(cc(OC)c5cc(C)c(O)cc54)c(C)c3O2)c2c(cc(OC)c3cc(C)c(O)cc23)[C@@]1(C)O (relative stereo)	1.56 (≈ 2.55 µM)	3.12 (≈ 5.09 µM)	6.25 (≈ 10.2 µM)	4.68	4.67	4.70	4.83	4.80	>10
Cc1cc2c(cc1O)C1=C(C3=C4C(=CC(=O)c5cc(C)c(O)cc54)C(C)(C)C3=O)C(=O)C(C)(C)C1=CC2=O [NEOBOUTOMANNIN]	> 50	–	–	< 4.40	< 4.40	< 4.40	< 4.40	< 4.40	–
COC(=O)[C@@]1(O)[C@@]2(Oc3cc4c(cc(OC)c5cc(C)c(O)cc54)c(C)c3O2)c2c(cc(OC)c3cc(C)c(O)cc23)[C@@]1(C)O [TRIGOFLAVIDOL B]	1.56 (≈ 2.55 µM)	3.12 (≈ 5.09 µM)	3.12 (≈ 5.09 µM)	< 4.40	4.71	4.77	4.83	4.81	>10
COc1cc2c(cc(OC)c3cc(C)c(O)cc32)oc1=O [TRIGOFLAVIDOL C]	> 50	–	–	< 4.40	< 4.40	< 4.40	< 4.40	< 4.40	–
COc1cc2c(cc(OC)c3cc(C)c(O)cc32)c(C)c1O [TRIGONOCHINENE E]	> 50	–	–	5.43	4.54	4.68	4.74	4.69	>10
CN[C@H](CC(C)C)C(=O)N[C@H]1C(=O)N[C@@H](CC(N)=O)C(=O)N[C@H]2C(=O)N[C@H]3C(=O)N[C@H](C(=O)N[C@H](C(=O)O)c4cc(O)cc(O)c4-c4cc3ccc4O)[C@H](O)c3ccc(c(Cl)c3)Oc3cc2cc(c3O[C@@H]2O[C@H](CO)[C@@H](O)[C@H](O)[C@H]2O[C@H]2C[C@](C)(N)[C@H](O)[C@H](C)O2)Oc2ccc(cc2Cl)[C@H]1O.Cl [VANCOMYCIN HYDROCHLORIDE]	1.56	0.78	0.78	–	–	–	–	–	–
